TRPC6 inh: blocks the mouse TRPC6 cation channel; B-score at 10 µM; 310,000 compounds, 1.1% hits; HEK293-TRPC6, membrane potential dye, ACh-evoked depolarization; stronger effect = lower value; Q61143;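 active means B-score under library mean minus 3 SD, initial fluorescence not abnormally high, positive integrated signal ratio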;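 further: B-score derived from integrated fluorescence ratio over the kinetic read; more negative B-score means stronger inhibition of depolarization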
Target sequence (Q61143 whole entry, looked up): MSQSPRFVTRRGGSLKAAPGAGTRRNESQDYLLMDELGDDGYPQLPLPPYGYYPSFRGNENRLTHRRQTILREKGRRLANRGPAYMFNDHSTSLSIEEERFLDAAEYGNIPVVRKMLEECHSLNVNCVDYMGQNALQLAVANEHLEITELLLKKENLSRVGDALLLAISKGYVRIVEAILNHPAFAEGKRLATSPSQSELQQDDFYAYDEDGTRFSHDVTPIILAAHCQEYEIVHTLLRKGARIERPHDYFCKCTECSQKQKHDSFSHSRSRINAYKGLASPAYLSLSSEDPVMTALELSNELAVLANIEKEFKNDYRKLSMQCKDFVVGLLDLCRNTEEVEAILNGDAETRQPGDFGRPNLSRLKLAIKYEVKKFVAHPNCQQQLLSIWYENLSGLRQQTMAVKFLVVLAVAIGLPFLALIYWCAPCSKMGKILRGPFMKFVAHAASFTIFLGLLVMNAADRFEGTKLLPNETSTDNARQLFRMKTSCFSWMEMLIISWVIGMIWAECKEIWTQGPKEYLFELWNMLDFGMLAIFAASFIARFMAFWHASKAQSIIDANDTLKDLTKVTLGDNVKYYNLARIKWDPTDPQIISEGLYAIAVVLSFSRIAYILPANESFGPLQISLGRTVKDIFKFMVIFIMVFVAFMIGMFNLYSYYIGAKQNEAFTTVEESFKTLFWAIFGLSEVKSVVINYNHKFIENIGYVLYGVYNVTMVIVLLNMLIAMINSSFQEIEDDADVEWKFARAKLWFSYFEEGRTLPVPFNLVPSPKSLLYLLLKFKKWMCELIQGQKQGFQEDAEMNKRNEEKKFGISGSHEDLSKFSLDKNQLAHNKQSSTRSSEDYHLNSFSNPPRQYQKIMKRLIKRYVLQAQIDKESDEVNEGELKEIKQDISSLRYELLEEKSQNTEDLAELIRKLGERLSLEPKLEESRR
TRPC4 inh: blocks the mouse TRPC4 cation channel; Q9QUQ5; 300,000 compounds, 0.39% hits; HEK293 TRPC4beta/mu-opioid, DAMGO-evoked Fluo4 calcium flux; stronger effect = lower value; B-score at 10 µM;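 active means B-score over 3 SD under the library average, no early fluorescence shift, positive overall ratio signal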
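Assay system: Stable TRPC4beta/mu-opioid receptor HEK293 cells | Reagent: DAMGO in two steps, submaximal then maximal | Compound dosing: Single concentration per test compound | Signal: Fluo4 Ca2+ flux fluorescence | Evaluation: Per-well B score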
TRPC4 potent: allosterically enhances the mouse TRPC4 cation channel; 310,000 compounds, 0.42% hits; B-score at 10 µM; Q9QUQ5; AID 2227; HEK293 TRPC4beta/mu-opioid, DAMGO EC20, Fluo-4 Ca2+ flux; stronger effect = higher value;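 active means B-score of calcium response area above 5 SD of library B-scores, with initial fluorescence ratio within 5 SD of library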;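 further: B-score of integrated fluorescence ratio over time as area under calcium response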
TRPC6 act: mouse TRPC6 channel activation; Q61143; HEK293-TRPC6 membrane potential dye fluorescence; stronger effect = higher value; 310,000 compounds, 0.13% hits; B-score at 10 µM; AID 2550;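 active means B-score of the integrated fluorescence ratio above library mean plus 3 SD, and starting fluorescence ratio within library mean plus 5 SD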;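 further: higher score means more depolarization so channel activation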
TRPC4 act: TRPC4 (mouse) channel activation; AID 2237; 310,000 compounds, 0.49% hits; B-score at 10 µM; HEK293 TRPC4beta/mu-opioid, Fluo4 calcium fluorescence; stronger effect = higher value; Q9QUQ5;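 active means B-score above 5 SD of library B-scores, and initial fluorescence ratio not above library mean plus 5 SD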;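 further: positive B-score marks a calcium rise read as TRPC4 activation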
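Test system: HEK293 cells stably co-expressing mouse TRPC4beta and mu-opioid receptor | Schedule: Fluo4 dye loading 45 min at room temperature, 110 s recording | Measured by: Kinetic Fluo4 calcium fluorescence, 5 s baseline at 1 Hz | Evaluation: B score of integrated ratio | Controls: Buffer (low) and maximal DAMGO (high)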
TRPC4 spec 2: second selectivity test of TRPC6 inhibitors: effect on mouse TRPC4. shares compounds with TRPC6 inh. HEK293 TRPC4/MOR, membrane potential dye fluorescence; channel activated by saturating DAMGO dose. inhibition, % at 10 µM. 920 compounds, 42% hits;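 active means compounds whose fluorescence signal differed from control wells by over 3 SD, either direction, in both duplicate plates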
TRPC4 spec: mouse TRPC4 off-target activity of TRPC6 inhibitors; shares compounds with TRPC6 inh; HEK293 TRPC4/mu-opioid, membrane potential fluorescence; activity change, negative = inhibition, % at 10 µM; 920 compounds, 61% hits; AID 2777;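 active means rise or fall in signal beyond 3 SD of buffer-only wells in both replicate plates, either sign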;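 further: integrated kinetic ratio of fluorescence range over baseline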
HEK293 MPD ctr 2-1: second counter-screen for TRPC6 inhibitors: parental HEK293 cells | shares compounds with TRPC6 inh | parental HEK293 membrane potential dye fluorescence; maximal acetylcholine challenge after compound addition | signal change vs control, % at 10 µM | 920 compounds, 31% hits;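 active means membrane potential signal moving either way by over 3 SD of the maximum-effect control, in both duplicate plates, meaning non-specific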
HEK293 MPD ctr-1: counter-screen for TRPC6 inhibitors: effect in parental HEK293 cells; parental HEK293 membrane potential dye fluorescence; 920 compounds, 60% hits; AID 2780; shares compounds with TRPC6 inh; membrane potential signal change, % at 10 µM;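 active means membrane potential signal shifting up or down by more than 3 SD of buffer-only wells, on both duplicate plates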
HEK293 MPD ctr-2: counter-screen for TRPC6 modulators: effect in parental HEK293 cells | shares compounds with TRPC6 inh | membrane potential dye fluorescence | membrane potential signal change, % at 10 µM | 2,400 compounds, 51% hits | AID 488924;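 active means membrane potential signal moves up or down beyond 5 SD from buffer-only wells, on both duplicate plates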
HEK293 MPD ctr 2-2: second check of TRPC6 modulator effects in parental HEK293 cells; shares compounds with TRPC6 inh; membrane potential dye fluorescence; after compound, maximal acetylcholine stimulation; inhibition, % at 10 µM; 2,400 compounds, 14% hits;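 active means membrane potential signal drops by more than 5 SD from the mean control signal, in both duplicate plates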;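 further: plate controls were acetylcholine ECmax control wells for no effect and buffer only wells for full effect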
TRPC4 ctr mod: tests whether TRPC6 modulators also affect mouse TRPC4. shares compounds with TRPC6 inh. HEK293 TRPC4/mu-opioid, membrane potential fluorescence. percent change from control (negative = decrease, positive = increase), % at 10 µM. 2,400 compounds, 69% hits. AID 488927;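 active means membrane potential signal moved up or down beyond 5 SD of buffer control wells, in both duplicate plates, actives on both sides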;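 further: plate controls were assay buffer wells for no effect and DAMGO maximal-effect wells for full effect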
TRPC4/MOR inh 2: mouse TRPC4 off-target activity of TRPC6 modulators, second screen; shares compounds with TRPC6 inh; HEK293 TRPC4/mu-opioid, membrane potential dye fluorescence; stimulated with maximal-effect DAMGO; inhibition, % at 10 µM; 2,400 compounds, 55% hits; AID 488928;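 active means drop in membrane potential signal beyond 5 SD of the control wells in both duplicate plates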;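 further: TRPC4 counter screen for TRPC6 hits run under conditions tuned for TRPC6 not TRPC4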
TRPC6 block conf: mouse TRPC6 inhibitor confirmation. shares compounds with TRPC6 inh. HEK293-TRPC6, membrane potential dye, ACh-evoked depolarization. inhibition, % at 10 µM. 3,300 compounds, 43% hits. AID 488960;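 active means fluorescence ratio falls more than 5 SD below the full-stimulation control mean, in both duplicate runs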;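 further: integrated fluorescence ratio of peak minus minimum over baseline after agonist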
TRPC6 act confirm: mouse TRPC6 activator confirmation; activation, % at 10 µM; HEK293-TRPC6 membrane potential dye fluorescence, FDSS; 2,800 compounds, 11% hits; shares compounds with TRPC6 inh;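 active means ratio signal rise beyond 5 SD above unstimulated control wells' mean, seen in both duplicate runs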;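 further: plate controls were buffer EC0 wells for no effect and acetylcholine ECmax response for full effect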
* = called active by the depositor; i = inactive; x = no result given. Shown are actives, neighbours in structure and some others; about 2.3% of the full set was active somewhere.

SMILES | TRPC6 inh | TRPC4 inh | TRPC4 potent | TRPC6 act | TRPC4 act | TRPC6 block conf | TRPC6 act confirm | others
COc1ccc(CCNC(C)=O)cc1 | i | i | i | i | i | x | x
COc1ccc(C)cc1N=Nc1ccc(O)c2ncccc12 | -5.1* | i | i | i | i | i | i | HEK293 MPD ctr-2=-135%*;HEK293 MPD ctr 2-2=i;TRPC4 ctr mod=-34%*;TRPC4/MOR inh 2=73%*
CCOc1cc(N2CCOCC2)c(OCC)cc1NC(=O)c1ccccc1C | i | i | i | i | i | x | x
CC1=CC2=NC(=O)/C(=C\c3cc(C)n(-c4cccc(Cl)c4)c3C)C(=N)N2O1 | i | i | i | i | i | x | x
CN1CCN(c2nc3c(c(=O)[nH]c(=O)n3C)n2CCCSc2ncccn2)CC1 | -5.9* | i | i | i | i | i | i | HEK293 MPD ctr-2=-166%*;HEK293 MPD ctr 2-2=i;TRPC4 ctr mod=-30%*;TRPC4/MOR inh 2=i
O=[N+]([O-])c1ccc2nc(SCc3cn4cc(Cl)ccc4n3)[nH]c2c1 | -5.4* | i | i | i | i | i | i | HEK293 MPD ctr-2=i;HEK293 MPD ctr 2-2=i;TRPC4 ctr mod=i;TRPC4/MOR inh 2=i
Cc1cc(NC(=O)C2CC(=O)N(c3cccc(Cl)c3)C2)no1 (stereo not drawn) | i | i | i | i | i | x | x
O=c1[nH]c(CSc2cccc[n+]2[O-])nc2ccccc12 | i | i | i | i | i | x | x
COc1cccc2c1cc1c(=O)n(CC(=O)NCCCN3CCN(C)CC3)nc(C)n12 | i | i | i | i | i | x | x
CN(C)c1ccc(C2N3CC4(C)CN2CC(C)(C3)C4O)cc1 (stereo not drawn) | i | i | i | i | i | x | x
O=C1c2ccccc2C(=O)c2c(NCCCN(CCO)CCO)cccc21 | -13* | i | i | i | i | 76%* | i | HEK293 MPD ctr-2=-304%*;HEK293 MPD ctr 2-2=90%*;TRPC4 ctr mod=-49%*;TRPC4/MOR inh 2=80%*
Clc1ccc(Cl)c(OCCCCN2CCNCC2)c1 | -8.7* | i | 24* | i | i | i | i | TRPC4 spec 2=57%*;TRPC4 spec=-0.3%*;HEK293 MPD ctr 2-1=i;HEK293 MPD ctr-1=3.5%*
CCOC(=O)C1CCN(C(=O)c2sc3ncnc(N4CCC(C)CC4)c3c2C)CC1 | i | i | i | i | i | x | x
CN(C)CC/C=C1/c2ccccc2Sc2c(O)cc(Cl)cc21 | i | i | i | i | i | x | x
